Results from ChEMBL document CHEMBL2057089, “Design and synthesis of novel p38α MAP kinase inhibitors: discovery of pyrazole-benzyl ureas bearing 2-molpholinopyrimidine moiety” (Bioorg Med Chem Lett, 2012).

Experiments:
[1] = biological target: Mitogen-activated protein kinase 14 (Homo sapiens, UniProt Q16539); assay: Inhibition of human recombinant P38alpha-mediated ATF2 phosphorylation after 1 hr
[2] = tested on: Mus musculus; assay: Antiinflammatory activity in BALB/c mouse model of endotoxic shock assessed as inhibition of LPS-induced TNFalpha production at 50 mg/kg, po administered 30 mins before LPS challenge measured after 60 mins by ELISA; format: functional
Procedure, shortened: (§1)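 Male BALB/c mice, 8 weeks old, were dosed orally at 10 mL/kg. Controls received vehicle (27% hydroxypropyl-β-cyclodextrin, 10 mL/kg). LPS (1 mg/kg) was injected i.p. 30 min after dosing. Blood was taken 60 min after LPS, and serum was separated for TNF-α measurement.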

[3] = Antiinflammatory activity in human whole blood cells assessed as inhibition of LPS-induced TNFalpha production after 4 hrs by time-resolved fluorescence assay; format: functional, cell-based
Procedure, shortened: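 Freshly drawn heparinized human whole blood was given compound diluted in human serum AB and preincubated 1 h at 37 °C. It was then stimulated with LPS (200 ng/mL, E. coli O111:B4) for 4 h at 37 °C. Supernatant TNF-α was read by homogeneous time-resolved fluorescence.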

[4] = tested on: Mus musculus; assay: Hepatotoxicity in Crlj:CD1(ICR) mouse assessed as change in plasma AST level at 500 mg/kg, po administered for 5 consecutive days measured 24 hrs post final dosing (reference value: 45 +/- 11 U/L); format: toxicity, organism-based; parameters: dose 500 mg/kg, route oral; settings: in vivo
[5] = tested on: Mus musculus; assay: Hepatotoxicity in Crlj:CD1(ICR) mouse assessed as change in plasma AST level at 1000 mg/kg, po administered for 5 consecutive days measured 24 hrs post final dosing (reference value: 45 +/- 11 U/L); format: toxicity, organism-based; parameters: dose 1000 mg/kg, route oral; settings: in vivo
[6] = tested on: Mus musculus; assay: Antiinflammatory activity in po dosed BALB/c mouse model of endotoxic shock assessed as inhibition of LPS-induced TNFalpha production administered 30 mins before LPS challenge measured after 60 mins by ELISA
[7] = tested on: Mus musculus; assay: Hepatotoxicity in Crlj:CD1(ICR) mouse assessed as change in plasma ALT level at 2000 mg/kg, po administered for 5 consecutive days measured 24 hrs post final dosing (reference value: 24 +/- 4 U/L); format: toxicity, organism-based; parameters: dose 2000 mg/kg, route oral; settings: in vivo
[8] = tested on: Mus musculus; assay: Hepatotoxicity in Crlj:CD1(ICR) mouse assessed as change in plasma AST level at 2000 mg/kg, po administered for 5 consecutive days measured 24 hrs post final dosing (reference value: 45 +/- 11 U/L); format: toxicity, organism-based; parameters: dose 2000 mg/kg, route oral; settings: in vivo
[9] = tested on: Mus musculus; assay: Hepatotoxicity in Crlj:CD1(ICR) mouse assessed as change in plasma ALT level at 500 mg/kg, po administered for 5 consecutive days measured 24 hrs post final dosing (reference value: 24 +/- 4 U/L); format: toxicity, organism-based; parameters: dose 500 mg/kg, route oral; settings: in vivo
[10] = tested on: Mus musculus; assay: Hepatotoxicity in Crlj:CD1(ICR) mouse assessed as change in plasma ALT level at 1000 mg/kg, po administered for 5 consecutive days measured 24 hrs post final dosing (reference value: 24 +/- 4 U/L); format: toxicity, organism-based; parameters: dose 1000 mg/kg, route oral; settings: in vivo
[11] = tested on: Mus musculus; assay: Antiinflammatory activity in BALB/c mouse model of endotoxic shock assessed as inhibition of LPS-induced TNFalpha production at 100 mg/kg, po administered 30 mins before LPS challenge measured after 60 mins by ELISA; format: functional; procedure, shortened: as §1
[12] = tested on: Mus musculus; assay: Hepatotoxicity in Crlj:CD1(ICR) mouse assessed as change in plasma direct bilirubin level at 500 to 1000 mg/kg, po administered for 5 consecutive days measured 24 hrs post final dosing; format: toxicity, organism-based; parameters: dose 500-1000 mg/kg, route oral; settings: in vivo
[13] = tested on: Mus musculus; assay: Hepatotoxicity in Crlj:CD1(ICR) mouse assessed as change in plasma total bilirubin level at 500 to 1000 mg/kg, po administered for 5 consecutive days measured 24 hrs post final dosing; format: toxicity, organism-based; parameters: dose 500-1000 mg/kg, route oral; settings: in vivo
[14] = tested on: Mus musculus; assay: Hepatotoxicity in Crlj:CD1(ICR) mouse assessed as change in plasma AST level at 500 to 1000 mg/kg, po administered for 5 consecutive days measured 24 hrs post final dosing; format: toxicity, organism-based; parameters: dose 500-1000 mg/kg, route oral; settings: in vivo

Chain of Mitogen-activated protein kinase 14 (Q16539 whole entry): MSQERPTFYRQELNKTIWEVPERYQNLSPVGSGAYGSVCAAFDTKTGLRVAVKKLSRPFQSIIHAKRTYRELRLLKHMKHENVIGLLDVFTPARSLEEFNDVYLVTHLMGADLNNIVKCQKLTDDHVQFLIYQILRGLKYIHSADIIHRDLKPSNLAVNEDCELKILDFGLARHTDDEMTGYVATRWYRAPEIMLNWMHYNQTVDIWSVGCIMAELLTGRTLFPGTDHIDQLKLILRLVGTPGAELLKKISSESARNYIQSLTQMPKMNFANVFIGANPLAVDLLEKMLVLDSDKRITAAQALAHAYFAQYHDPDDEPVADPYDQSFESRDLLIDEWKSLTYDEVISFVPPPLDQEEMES

Structure (SMILES)	IC50 [1]	IC50 [3]	further results
Cc1ccc(-n2nc(C(C)(C)C)cc2NC(=O)NCc2ccccc2O)cc1	1500 nM		
Cc1ccc(-n2nc(C(C)(C)C)cc2NC(=O)NCc2ccccc2Oc2ccnc(N3CCOCC3)n2)cc1	12 nM	720 nM	inhibition in vivo at 50 mg/kg [2]: 65%
Cc1ccc(-n2nc(C(C)(C)C)cc2NC(=O)NCc2ccccc2Oc2ccnc(N3CCCCC3)n2)cc1	13 nM		
Cc1ccc(-n2nc(C(C)(C)C)cc2NC(=O)NCc2ccccc2Oc2ccnc(Cl)n2)cc1	20 nM		
Cc1ccc(-n2nc(C(C)(C)C)cc2NC(=O)NCc2cc(F)ccc2Oc2ccnc(N3CCOCC3)n2)cc1	4 nM	230 nM	Activity [4]: 42 U/L; Activity [5]: 47 U/L; ED50 [6]: 16 mg/kg; Activity [7]: 28 U/L; Activity [8]: 46 U/L; Activity [9]: 26 U/L; inhibition in vivo at 50 mg/kg [2]: 84%; Activity [10]: 32 U/L
Cc1ccc(-n2nc(C(C)(C)C)cc2NC(=O)NCc2cc(Cl)ccc2Oc2ccnc(N3CCOCC3)n2)cc1	5 nM	190 nM	inhibition in vivo at 100 mg/kg [11]: 81%
Cc1ccc(-n2nc(C(C)(C)C)cc2NC(=O)NCc2cc(C)ccc2Oc2ccnc(N3CCOCC3)n2)cc1	13 nM	970 nM	
Cc1ccc(-n2nc(C(C)(C)C)cc2NC(=O)NCc2cc(C(F)(F)F)ccc2Oc2ccnc(N3CCOCC3)n2)cc1	35 nM	> 10000 nM	
Cc1ccc(-n2nc(C(C)(C)C)cc2NC(=O)NCc2cc(F)cc(F)c2Oc2ccnc(N3CCOCC3)n2)cc1	3 nM	48 nM	
Cc1ccc(-n2nc(C(C)(C)C)cc2NC(=O)NCc2cc(F)cc(Cl)c2Oc2ccnc(N3CCOCC3)n2)cc1	11 nM	110 nM	
Cc1ccc(-n2nc(C(C)(C)C)cc2NC(=O)NCc2cc(F)cc(C)c2Oc2ccnc(N3CCOCC3)n2)cc1	14 nM		
Cc1ccc(-n2nc(C(C)(C)C)cc2NC(=O)Nc2ccc(OCCN3CCOCC3)c3ccccc23)cc1 [DORAMAPIMOD]		600 nM	Activity [12]: Toxic; Activity [13]: Toxic; Activity [14]: Toxic; inhibition in vivo at 50 mg/kg [2]: 82%
